# Published values pooled from the literature.
# Protocols differ between the studies behind these lines.
SMILES,system,setting,Vd
CC[C@H](C)[C@@H]1NC(=O)[C@@](C)(NC(=O)[C@H](CCCNC(=N)N)NC(=O)[C@H](CC(C)C)NC(=O)[C@@H](NC(=O)[C@H](CCC(N)=O)NC(=O)[C@H](CC(C)C)NC(C)=O)[C@@H](C)O)CCCC=CCCC[C@@](C)(C(=O)N[C@@H](CC(C)C)C(=O)N[C@@H](Cc2ccc3ccccc3c2)C(N)=O)NC(=O)[C@H](CCCNC(=N)N)NC(=O)[C@H](CCC(N)=O)NC1=O,"male BALB/c mouse, plasma","intravenous, 10 mg/kg",0.0788 L/kg
COc1ccc2nccc(N3CCc4c(cc(Cn5ccnc5)cc4-c4cn(C)nc4C(F)(F)F)C3=O)c2c1,"male CD-1 mouse, plasma","intravenous, 3 mg/kg",1 L/kg
COc1cc(C2Oc3cc([C@H]4Oc5cc(O)cc(O)c5C(=O)[C@@H]4O)ccc3OC2CO)ccc1O (stereo partly shown),"male CD-1 mouse, plasma","intravenous, 2 mg/kg",2.51 L/kg
CCc1cc(C(=O)NC)c2nccc(N3CCc4c(cc(Cn5ccnc5)cc4-c4cn(C)nc4C(F)(F)F)C3=O)c2c1,"male CD-1 mouse, plasma","intravenous, 3 mg/kg",0.4 L/kg
CCNc1nc2c(c(N3CC(=O)Nc4cc(OC)ccc43)n1)CCC2,"female C57BL/6 mouse, plasma","intravenous, 4 mg/kg, single dose",4.7 L/kg
COc1nc(-c2cc(C)c(N[C@@H](C)c3c(F)cc(F)cc3F)nn2)ccc1-n1cnc(C)c1,"male CD-1 mouse, plasma","intravenous, 1 mg/kg, single dose",1.52 L/kg
CC(C)(C)c1ccc(O)c(CN(Cc2cc(C(C)(C)C)ccc2O)C2CCC(NC(N)=O)CC2)c1 (stereo not shown),"male C57BL/6 mouse, plasma","intraperitoneal, 25 mg/kg, single dose",5.6 L
COc1cc(OC)c2nccc(N3CCc4c(cc(Cn5ccnc5)cc4-c4cn(C)nc4C(F)(F)F)C3=O)c2c1,"male CD-1 mouse, plasma","intravenous, 3 mg/kg",2 L/kg
CNCCN(C)c1cc(C#N)cc(CCc2cc(C)cc(N)n2)c1,"male BALB/c mouse, brain","intravenous, 2 mg/kg",44 L/kg
COc1nc(-c2cc(C)c(N[C@@H](C)c3cc(F)cc(F)c3)nn2)ccc1-n1cnc(C)c1,"male CD-1 mouse, plasma","intravenous, 1 mg/kg, single dose",2.1 L/kg
